We go through eleven molecules from ChEMBL document CHEMBL1145239 (Bioorg Med Chem Lett, 2005).

Chain of Dipeptidyl peptidase 4 (P14740 whole entry): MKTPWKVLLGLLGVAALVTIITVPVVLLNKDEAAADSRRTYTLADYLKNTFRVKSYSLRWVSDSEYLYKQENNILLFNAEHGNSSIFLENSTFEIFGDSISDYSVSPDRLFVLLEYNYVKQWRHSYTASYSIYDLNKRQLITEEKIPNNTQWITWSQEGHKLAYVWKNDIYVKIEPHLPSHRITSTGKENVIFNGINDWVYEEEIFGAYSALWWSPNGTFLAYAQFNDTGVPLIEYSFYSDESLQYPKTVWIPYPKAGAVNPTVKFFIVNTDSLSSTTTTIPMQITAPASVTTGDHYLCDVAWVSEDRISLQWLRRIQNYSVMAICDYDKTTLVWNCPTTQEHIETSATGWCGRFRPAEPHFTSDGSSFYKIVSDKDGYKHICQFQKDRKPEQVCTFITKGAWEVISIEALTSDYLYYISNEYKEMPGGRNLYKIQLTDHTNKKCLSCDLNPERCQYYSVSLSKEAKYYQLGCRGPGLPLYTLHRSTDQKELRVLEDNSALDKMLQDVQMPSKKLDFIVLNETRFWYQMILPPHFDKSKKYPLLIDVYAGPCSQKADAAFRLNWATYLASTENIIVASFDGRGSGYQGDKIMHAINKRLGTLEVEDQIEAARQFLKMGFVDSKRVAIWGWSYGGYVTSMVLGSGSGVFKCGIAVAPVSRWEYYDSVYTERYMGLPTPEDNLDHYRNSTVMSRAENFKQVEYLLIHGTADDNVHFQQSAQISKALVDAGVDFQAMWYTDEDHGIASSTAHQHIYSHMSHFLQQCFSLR

The assay addresses Dipeptidyl peptidase 4 (Rattus norvegicus, UniProt P14740). The assay can be described thus: Inhibitory concentration against rat dipeptidylpeptidase IV. The method, boiled down:
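DPP-IV activity in rat plasma (10-fold diluted) by fluorescence with Gly-Pro-MCA substrate (100 µmol/L solution added); buffer PBS with 0.003% Brij-35. Inhibitor at various concentrations, room temperature, 60 min. Inhibition relative to solvent control; IC50 by logistic analysis.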
As to `N#C[C@@H]1CCCN1C(=O)[C@@H]1C[C@H](N)CN1`, half-maximal inhibition (IC50) required 9.1 nM.
For `N#C[C@@H]1CCCN1C(=O)[C@@H]1C[C@H](NC2CCCCC2)CN1` the value was 3.6 nM; for `N#C[C@@H]1CCCN1C(=O)[C@@H]1C[C@H](NS(=O)(=O)c2ccccc2)CN1`, 3.9 nM.
`N#C[C@@H]1CCCN1C(=O)[C@@H]1C[C@H](NCCc2ccccc2)CN1`: 1.5 nM corresponded to half-maximal inhibition (IC50).
On to `COc1ccc(N[C@@H]2CN[C@H](C(=O)N3CCC[C@H]3C#N)C2)cc1`, for which it took 0.28 nM to reach half-maximal inhibition (IC50).
Under `N#C[C@@H]1CCCN1C(=O)[C@@H]1C[C@H](NCc2ccccc2)CN1` stands 3 nM; under `N#Cc1ccc(N[C@@H]2CN[C@H](C(=O)N3CCC[C@H]3C#N)C2)cc1C#N`, 0.17 nM.
`N#Cc1ccc(N[C@@H]2CN[C@H](C(=O)N3CCC[C@H]3C#N)C2)cc1` gave an IC50 of 0.26 nM.
Under `N#C[C@@H]1CCCN1C(=O)[C@@H]1C[C@H](NC(=O)Nc2ccccc2)CN1` stands 1.1 nM; under `COc1ccc(N[C@@H]2CN[C@H](C(=O)N3CCC[C@H]3C#N)C2)cc1OC`, 0.24 nM.
`N#C[C@@H]1CCCN1C(=O)[C@@H]1C[C@H](NC(=O)c2ccccc2)CN1` came in with an IC50 of 3.8 nM.
